# ChEMBL document CHEMBL1124052, “New inhibitors of human renin that contain novel Leu-Val replacements. Examination of the P1 site” (J Med Chem, 1988)
# Non-standard residues stand in square brackets, D forms with d. Residues, ends and D or L forms follow the SMILES beside them. *: point of attachment. hCha = N[C@@H](CCC1CCCCC1)C(=O)O; Cha = N[C@@H](CC1CCCCC1)C(=O)O; Chg = N[C@H](C(=O)O)C1CCCCC1; Boc = CC(C)(C)OC(=O)*
# Target: T1, Renin (Homo sapiens) (UniProt P00797)
# T1 sequence (whole entry): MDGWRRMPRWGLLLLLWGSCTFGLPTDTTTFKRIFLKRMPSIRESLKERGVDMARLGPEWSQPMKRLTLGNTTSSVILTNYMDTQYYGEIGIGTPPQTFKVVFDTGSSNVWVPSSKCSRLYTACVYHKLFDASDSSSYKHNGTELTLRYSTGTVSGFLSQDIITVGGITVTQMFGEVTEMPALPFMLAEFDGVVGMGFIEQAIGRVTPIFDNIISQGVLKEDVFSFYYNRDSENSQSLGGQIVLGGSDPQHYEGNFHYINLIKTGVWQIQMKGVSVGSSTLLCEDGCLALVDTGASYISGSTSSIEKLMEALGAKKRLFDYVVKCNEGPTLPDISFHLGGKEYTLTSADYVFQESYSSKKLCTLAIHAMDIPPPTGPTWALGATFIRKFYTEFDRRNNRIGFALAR
# Assay: Inhibitory activity against human renal renin at pH 6 at concentration 10E-5 M
# Conditions: not given
row,inhibition [%],Structure (SMILES)
1,45,CC(C)SC[C@H](O)[C@H](CCC1CCCCC1)NC(=O)[C@H](C)NC(=O)[C@H](Cc1ccccc1)NC(=O)OC(C)(C)C

# Target: T1, Renin (Homo sapiens)
# Assay: (§1) Inhibition of human renal renin at pH 6
# Conditions: concentration not given here
# Outline: (§2)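 Purified human renal renin (0.24 mGU) was incubated with pure human angiotensinogen (0.21 µM final) in 0.135 M maleate pH 6.0 with 3 mM EDTA, 1.4 mM PMSF, 0.44% BSA and 1% DMSO. At least three inhibitor levels bracketing the IC50 were preincubated with renin for 5.0 min at 37 °C, then reacted 10.0 min. The reaction was stopped by freezing, angiotensin I was measured by RIA, and the IC50 was taken by regression of percent inhibition.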
row,inhibition [%],Structure (SMILES)
1,11,CC(C)SC[C@H](O)[C@@H](NC(=O)[C@H](C)NC(=O)[C@H](Cc1ccccc1)NC(=O)OC(C)(C)C)C(c1ccccc1)c1ccccc1
2,5,Cc1cc(C)c(C[C@H](NC(=O)[C@H](C)NC(=O)[C@H](Cc2ccccc2)NC(=O)OC(C)(C)C)[C@@H](O)CSC(C)C)c(C)c1
3,3,CC(C)SC[C@H](O)[C@@H](NC(=O)[C@H](Cc1c[nH]cn1)NC(=O)[C@H](Cc1ccccc1)NC(=O)OC(C)(C)C)C(c1ccccc1)c1ccccc1

# Target: T2, Renin (Homo sapiens, UniProt P00797)
# T2 sequence (P00797 whole entry): T1 sequence (whole entry)
# Assay: as §1
# Conditions: not given
# Outline: as §2
row,Structure (SMILES),IC50 [nM]
1,CC(C)C[C@@H](C=O)NC(=O)[C@H](C)NC(=O)[C@H](Cc1ccccc1)NC(=O)OC(C)(C)C (Boc-Phe-Ala-Leu-aldehyde),20000
2,C[C@H](NC(=O)[C@H](Cc1ccccc1)NC(=O)OC(C)(C)C)C(=O)N[C@H](C=O)C(C1CCCCC1)C1CCCCC1,40000
3,C[C@H](NC(=O)[C@H](Cc1ccccc1)NC(=O)OC(C)(C)C)C(=O)N[C@H](C=O)CC12CC3CC(CC(C3)C1)C2,35000
4,C[C@H](NC(=O)[C@H](Cc1ccccc1)NC(=O)OC(C)(C)C)C(=O)N[C@H](C=O)CCC1CCCCC1 (Boc-Phe-Ala-[hCha]-aldehyde),55000

# Now from value to compound:
row,IC50 [nM],Structure (SMILES)
1,150,CC(C)SC[C@H](O)[C@@H](NC(=O)[C@H](Cc1cnc[nH]1)NC(=O)[C@H](Cc1ccccc1)NC(=O)OC(C)(C)C)C1CCCCC1
2,460,C[C@H](NC(=O)[C@H](Cc1ccccc1)NC(=O)OC(C)(C)C)C(=O)N[C@H](C=O)CC1CCCCC1 (Boc-Phe-Ala-[Cha]-aldehyde)
3,9,CC(C)SC[C@H](O)[C@H](CC1CCCCC1)NC(=O)[C@H](C)NC(=O)[C@H](Cc1ccccc1)NC(=O)OC(C)(C)C
4,19,CC(C)SC[C@H](O)[C@H](Cc1ccccc1)NC(=O)[C@H](Cc1cnc[nH]1)NC(=O)[C@H](Cc1ccccc1)NC(=O)OC(C)(C)C
5,81,CC(C)C[C@H](NC(=O)[C@H](Cc1cnc[nH]1)NC(=O)[C@H](Cc1ccccc1)NC(=O)OC(C)(C)C)[C@@H](O)CSC(C)C
6,1000,C[C@H](NC(=O)[C@H](Cc1ccccc1)NC(=O)OC(C)(C)C)C(=O)N[C@H](C=O)C1CCCCC1 (Boc-Phe-Ala-[Chg]-aldehyde)
7,2500,CC(C)SC[C@H](O)[C@H](CC12CC3CC(CC(C3)C1)C2)NC(=O)[C@H](Cc1c[nH]cn1)NC(=O)[C@H](Cc1ccccc1)NC(=O)OC(C)(C)C
8,1500,CC(C)SC[C@H](O)[C@@H](NC(=O)[C@H](C)NC(=O)[C@H](Cc1ccccc1)NC(=O)OC(C)(C)C)C1CCCCC1
9,1500,CC(C)SC[C@H](O)[C@H](CCC1CCCCC1)NC(=O)[C@H](Cc1c[nH]cn1)NC(=O)[C@H](Cc1ccccc1)NC(=O)OC(C)(C)C
10,170,CC(C)SC[C@H](O)[C@H](Cc1ccccc1)NC(=O)[C@H](C)NC(=O)[C@H](Cc1ccccc1)NC(=O)OC(C)(C)C
